Furin inh: human furin inhibition | inhibition, % at 20 µM or 30 µM | purified furin, fluorogenic substrate cleavage | 0.061% of 220,000 active | P09958; in the data active = inhibition above about 25%
Thrombin inh: blocks human thrombin protease activity; P00734; alpha-thrombin, Boc-VPR-AMC fluorogenic substrate cleavage; inhibition, % at 5 µM; 0.26% of 220,000 active; AID 1046;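 active = inhibition at or above 40%; inactive = inhibition below 40%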
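Material: human alpha-thrombin enzyme / Medium: pH 7.5 Tris (50 mM) with NaCl 150 mM, Tween 20 0.05% / Compound: single-point dosing at 5 µM, 0.2% DMSO / Incubation: enzyme reaction carried out at room temperature / Detection: AMC fluorescence, 355/460 nm / Read-out basis: percent inhibition scaled between no-compound controls and no-enzyme blanks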
hK5 inh: kallikrein 5 (human) inhibition. Q9Y337. recombinant hK5, fluorogenic AMC substrate cleavage. inhibition, % at 5 µM. 0.59% of 210,000 active. AID 873;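 active = inhibition of 40% or more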
FXIa inh: blocks human coagulation factor XIa protease activity. P03951. purified FXIa, Boc-Glu-Ala-Arg-AMC fluorogenic substrate. inhibition, % at 5 µM. 0.14% of 220,000 active. AID 798;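 active = inhibition of at least 40%; inactive = inhibition below 40%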;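 note: fluorescence of freed AMC excited at 355 nm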
PERK inh: blocks human PERK kinase; 0.17% of 220,000 active; inhibition, % at 5.6 µM; CHO PERK-DD fusion, SEAP luminescence translation reporter; Q9NZJ5;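 active = inhibition above the mean inhibition of all tested compounds plus 3 SD, set separately per screening campaign, cut at about 2.9% in these data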;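 note: PERK kinase domain activated by AP20187 dimerizer at 100 nM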
FXIIa inh 1536: factor XIIa (human) inhibition; 0.3% of 220,000 active; AID 800; P00748; purified FXIIa, Boc-QGR-AMC fluorogenic substrate, 2 h; inhibition, % at 5 µM; in the data active = inhibition above about 40%
Target sequence (P00748 20-372 limits assumed): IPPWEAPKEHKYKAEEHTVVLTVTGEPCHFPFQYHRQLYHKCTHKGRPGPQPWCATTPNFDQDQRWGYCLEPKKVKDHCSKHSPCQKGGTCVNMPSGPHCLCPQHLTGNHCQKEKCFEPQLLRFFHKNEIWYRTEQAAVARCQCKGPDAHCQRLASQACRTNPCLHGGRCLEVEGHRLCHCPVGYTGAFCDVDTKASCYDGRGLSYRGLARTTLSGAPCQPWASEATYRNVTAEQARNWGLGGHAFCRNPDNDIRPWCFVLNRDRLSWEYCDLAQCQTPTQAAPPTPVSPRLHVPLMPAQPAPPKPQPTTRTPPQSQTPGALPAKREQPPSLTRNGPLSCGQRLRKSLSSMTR
Target sequence (P00748 373-615 limits assumed): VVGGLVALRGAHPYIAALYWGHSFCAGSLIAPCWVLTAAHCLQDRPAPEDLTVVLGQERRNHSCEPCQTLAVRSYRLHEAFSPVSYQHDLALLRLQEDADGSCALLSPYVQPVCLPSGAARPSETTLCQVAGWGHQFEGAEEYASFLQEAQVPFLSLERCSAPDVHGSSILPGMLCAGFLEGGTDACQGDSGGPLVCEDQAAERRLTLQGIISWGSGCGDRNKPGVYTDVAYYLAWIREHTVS
A number is an active result; n = inactive; x = no result given. Most compounds without a hit are left out; they make up all but 1.2% or so of the library.

SMILES	Furin inh	Thrombin inh	hK5 inh	FXIa inh	PERK inh	FXIIa inh 1536
COc1cc(CC(=O)OCn2nnc3ccccc3c2=O)cc(OC)c1OC	n	n	n	n	n	n
CCOC(=O)/C(C#N)=C/N=c1ccc(C)cn1C	n	n	42.5	n	n	104.2
C=CCn1c(SCC(=O)Nc2cccnc2Cl)nnc1-c1ccc(Cl)cc1	n	n	n	n	n	41.0
COc1ccc(C(=O)CCC(C)(C)[N+](=O)[O-])cc1OC	n	x	n	n	n	n
CCCN1CCC(N2CCCC(C(=O)O)C2)CC1 (stereo not given)	n	45.3	n	n	n	n
CCn1c(-c2c(Cl)c(C)nn2C)n[nH]c1=S	n	n	55.5	n	n	n
O=C(c1cccc([N+](=O)[O-])c1)n1nc(-c2ccccc2)nc1NCc1ccccc1	n	67	n	n	n	n
CCC(CC)C(=O)Nc1cccc(SC)c1	n	n	n	n	n	n
CCCCCSc1nnc(-c2cc(Br)ccc2N)c(=O)[nH]1	n	n	42	n	n	n
Cc1ccc(C(=O)n2nc(-c3cccnc3)nc2N)cc1	n	82	74	48	n	94
CCOC(=O)C1CCCN(c2c(N3CCC(N4CCCCC4)CC3)c(=O)c2=O)C1 (stereo not given)	n	n	n	n	n	n
CCOC(=O)c1sc(NC(=O)CSc2nnc(Cc3ccccc3)o2)c(C(=O)OCC)c1C	n	n	74	n	n	n
CCOC(=O)c1nnn(-c2nonc2N)c1CSc1nnc(N)s1	n	n	n	n	n	n
N#Cc1cnn(Cc2ccc(Cl)cc2)c1N	n	n	n	n	n	58
CC(O)C(=O)N/N=C/c1cccc2ccccc12 (stereo not given)	n	47.5	41.3	n	n	n
COC1=NS(=O)(=O)c2ccccc21	n	n	n	n	n	n
C=CCOc1ccc(/C(O)=C2\C(=O)C(=O)N(CCCOC)C2c2ccc(O)c(OC)c2)cc1 (stereo not given)	n	n	n	n	n	n
O=C(CS(=O)(=O)c1ccc2ccccc2c1)Nc1ccccc1Cl	n	n	58	n	n	n
O=C(NNc1ccc(Cl)cc1)c1c(F)cccc1Cl	n	n	n	n	n	n
COc1cc(C(=O)N[C@H](C(=O)NC2CCCCCC2)C(C)C)cc(OC)c1OC	n	n	44	n	n	n
O=C(c1cccs1)n1nc(-c2ccccc2)nc1NCc1ccc(F)cc1	n	n	n	n	n	n
O=C(O)CC1(CC(=O)NCc2ccncc2)CCCCC1	n	n	n	n	n	41
CC(C)Oc1ccc(C2CC(=O)N(Nc3ccc([N+](=O)[O-])cc3[N+](=O)[O-])C2=O)cc1 (stereo not given)	n	n	n	n	n	n
COc1ccc(C2C3C(=O)N(Cc4ccccc4)C(=O)C3ON2c2ccccc2)c(OC)c1OC (stereo not given)	n	n	52	n	n	n
CCOc1ccc(Br)cc1-c1noc(-c2cccs2)n1	n	n	47.7	n	n	n
SMILES	Furin inh	Thrombin inh	hK5 inh	FXIa inh	PERK inh	FXIIa inh 1536
CCCc1ccc(OCc2ccccc2)c2c(=O)cc(C(=O)OCC)oc12	n	n	n	n	3.1	n
Cc1nc2c3ccccc3nc(NNC(=O)CCC(=O)NC3CCCC3)n2n1	n	n	50.0	n	n	n
Cc1ccc(OCc2n[nH]c(=S)n2N)cc1C	n	101	n	n	n	n
CCCCOc1ccc(C2CCC(C(C)=O)C(C)C2)cc1 (stereo not given)	n	n	n	n	n	n
O=[N+]([O-])c1ccc(C2Nc3cccc4cccc(c34)N2)cc1	n	n	63	n	n	n
Cn1nccc1NC(=O)Nc1ccc(Cl)cc1	n	n	n	n	n	n
COc1ccc(S(=O)(=O)NCCOc2cccc3cccnc23)cc1OC	n	n	n	42.1	n	n
COc1ccccc1CNC(=O)c1cn(C)c2ccc(S(=O)(=O)N3CCCC3)cc2c1=O	n	45.2	n	n	n	n
O=C(NC1CCCCC1)C1CCN(c2nnnn2-c2ccccc2)CC1	n	82	n	n	n	n
CCOCC(O)CNc1ccccc1 (stereo not given)	n	n	n	n	n	n
CCn1cc(C(=O)NCCc2ccccc2)c(=O)c2cc(S(=O)(=O)N3CCCC3)ccc21	n	n	n	n	n	n
Oc1ccc(/C=N/Nc2nc(-c3cccnc3)nc3ccccc23)c(O)c1	n	n	n	42	n	n
CCOC(=O)N1CCN(C(=O)c2ccccc2NC(=O)c2ccc(Br)cc2)CC1	n	n	n	n	n	n
CC(C)CNC(=O)COC(=O)Cc1ccc(Cl)cc1	n	n	n	n	n	x
CCC(=O)n1nc(-c2cccnc2)nc1NCc1ccc(F)cc1	n	x	n	n	n	n
COCCNC(=O)C(c1ccncc1)N(C(=O)c1sc(C)nc1C)c1cccc(C)c1 (stereo not given)	n	n	n	n	n	n
Cc1cccc2cc(C(c3nnnn3CC3CCCO3)N3CCc4ccccc4C3)c(=O)[nH]c12 (stereo not given)	n	n	43	n	n	n
NC(=O)c1c(NC(=O)C2CCCO2)sc2c1CCC2 (stereo not given)	n	n	n	n	n	50
CC(=O)Nc1ccc(S(=O)(=O)NCCNc2ccccc2[N+](=O)[O-])cc1	n	n	n	n	n	99
CCOc1ccc(-n2c(SCC(=O)Nc3cc(C)on3)nnc2-c2c[nH]c3ccccc23)cc1	n	n	n	n	n	47.8
CNC(=O)c1ccc(N(Cc2ccccc2)S(C)(=O)=O)cc1	n	n	72.2	n	n	58.4
COC(=O)CC1C(=O)NC2CCCCC2N1C(=O)CCl (stereo not given)	n	n	n	n	n	n
N/C(=N\OC(=O)c1ccc(Cl)cc1Cl)c1ccccn1	n	n	53	n	n	n
CCn1ncc(C2=NOC(C(=O)NCc3ccc(OC)cc3)C2)c1C (stereo not given)	n	n	n	n	n	n
Cc1ccc2nc(NC(=O)CSCC(=O)OCC(=O)c3ccccc3)sc2c1	n	93.5	n	n	n	n
SMILES	Furin inh	Thrombin inh	hK5 inh	FXIa inh	PERK inh	FXIIa inh 1536
COC(=O)N/N=C/c1sc(N2CCCCC2)nc1-c1cccs1	n	n	n	n	n	n
O=C(Nc1ccc(OCC(=O)N2CCOCC2)cc1)Nc1cccc2ccccc12	n	n	n	n	n	n
O=C(O)c1ccc(-c2ccc(Cl)cc2Cl)o1	n	n	n	n	n	n
O=C(O)c1ccc(F)c(S(=O)(=O)Nc2ccccc2Cl)c1	n	n	86	n	n	n
CCOC(=O)c1c(C)nc2sc3c(=O)n(-c4ccc(OC)cc4)nnc3c2c1-c1ccc(OC)cc1	n	n	44.6	n	n	n
CCOC(=O)Nc1ccc2nc(Sc3ccc(Cl)cc3)sc2c1	n	n	n	n	n	n
Cc1ccc(S(=O)(=O)n2nc(-c3cccnc3)nc2N)cc1	n	n	n	n	n	n
CCOC(=O)CSc1nc(=O)n2ccccc2n1	n	n	n	n	n	n

Assay outcomes (PubChem BioAssay)
